Assay results reported in ChEMBL document CHEMBL1129565, “Selective inhibitors of monoamine oxidase. 3. Structure-activity relationship of tricyclics bearing imidazoline, oxadiazole, or tetrazole groups” (J Med Chem, 1996).
Values belong to the compound of their own block, whether it stands above or below them.

Legend:
[1] = target: T1, Amine oxidase [flavin-containing] A (Rattus norvegicus, UniProt P21396); experiment: Inhibitory activity against Monoamine oxidase A at 1 uM
T1 sequence (P21396 whole entry): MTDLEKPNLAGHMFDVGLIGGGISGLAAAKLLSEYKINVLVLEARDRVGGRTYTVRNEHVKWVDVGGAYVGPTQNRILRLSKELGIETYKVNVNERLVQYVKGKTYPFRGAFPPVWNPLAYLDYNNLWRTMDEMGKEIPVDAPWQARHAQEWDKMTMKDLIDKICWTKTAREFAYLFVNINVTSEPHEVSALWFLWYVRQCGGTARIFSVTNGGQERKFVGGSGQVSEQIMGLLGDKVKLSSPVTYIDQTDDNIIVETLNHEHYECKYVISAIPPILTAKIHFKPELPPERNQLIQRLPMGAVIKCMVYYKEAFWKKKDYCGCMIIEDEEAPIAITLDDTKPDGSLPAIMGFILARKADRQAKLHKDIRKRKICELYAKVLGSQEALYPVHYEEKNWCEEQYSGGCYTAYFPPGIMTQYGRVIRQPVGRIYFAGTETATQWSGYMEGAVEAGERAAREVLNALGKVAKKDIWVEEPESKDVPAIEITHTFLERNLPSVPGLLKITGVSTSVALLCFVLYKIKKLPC
Procedure, shortened: (§1)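 Rat brain mitochondrial MAO extract preincubated with inhibitor 15 min at 37 °C in 50 mM potassium phosphate pH 7.4. [3H]serotonin added at 0.2 μM final, then 20 min incubation. Pargyline 2 mM blanks. Stopped with HCl, products extracted into ethyl acetate/toluene and counted radiometrically. Triplicates; IC50 from mean % inhibition vs log concentration.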

[2] = target: T2, Amine oxidase [flavin-containing] B (Rattus norvegicus, UniProt P19643); experiment: Inhibitory activity against rat brain mitochondrial Monoamine oxidase B at 0.003 uM
T2 sequence (P19643 whole entry): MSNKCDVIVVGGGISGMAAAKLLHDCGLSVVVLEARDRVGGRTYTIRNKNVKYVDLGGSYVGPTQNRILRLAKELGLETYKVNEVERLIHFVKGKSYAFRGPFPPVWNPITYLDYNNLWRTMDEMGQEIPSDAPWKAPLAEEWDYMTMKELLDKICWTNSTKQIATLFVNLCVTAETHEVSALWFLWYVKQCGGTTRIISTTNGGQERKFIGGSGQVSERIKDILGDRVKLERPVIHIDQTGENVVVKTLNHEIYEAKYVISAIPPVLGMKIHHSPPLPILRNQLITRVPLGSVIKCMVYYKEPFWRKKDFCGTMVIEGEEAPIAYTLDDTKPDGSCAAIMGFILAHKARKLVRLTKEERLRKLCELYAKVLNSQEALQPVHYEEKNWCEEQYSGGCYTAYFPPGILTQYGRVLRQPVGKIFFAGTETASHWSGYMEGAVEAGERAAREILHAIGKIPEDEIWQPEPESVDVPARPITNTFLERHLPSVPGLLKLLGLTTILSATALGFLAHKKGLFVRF
Procedure, shortened: as §1, with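 “[14C]phenethylamine” for “[3H]serotonin”, “10” for “0.2”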

[3] = target: T1, Amine oxidase [flavin-containing] A; experiment: Inhibition of the enzyme Monoamine oxidase A which was not completely reverserved after 24 hr of dialysis
Procedure, shortened: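 Reversibility: MAO extract preincubated with or without inhibitor 15 min at 37 °C, in duplicate, then dialysed 24 h at 4 °C with shaking against 0.1 M potassium phosphate pH 7.4, 5% sucrose, 1 mM dithiothreitol, buffer changed ca. 3 and 19 h. Undialysed portions held at 4 °C; both assayed together for MAO activity.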

[4] = target: T1, Amine oxidase [flavin-containing] A; experiment: Inhibitory concentration against rat brain mitochondrial monoamine oxidase A; procedure, shortened: as §1
[5] = target: T2, Amine oxidase [flavin-containing] B; experiment: Inhibitory activity against rat brain mitochondrial Monoamine oxidase B; NS=not significant at 0.001 uM
Procedure, shortened: as §1, with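 “[14C]phenethylamine” for “[3H]serotonin”, “10” for “0.2”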

[6] = target: T2, Amine oxidase [flavin-containing] B; experiment: Inhibitory activity against Monoamine oxidase B at 1 uM
Procedure, shortened: as §1, with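 “[14C]phenethylamine” for “[3H]serotonin”, “10” for “0.2”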

[7] = target: T1, Amine oxidase [flavin-containing] A; experiment: Inhibitory concentration against Monoamine oxidase A
Procedure, shortened: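 Rat brain mitochondrial MAO extract was preincubated ± inhibitor 15 min at 37 °C in 50 mM potassium phosphate (pH 7.4), then given [3H]serotonin at 0.2 μM final for 20 min. Blanks contained 2 mM pargyline. Products went into ethyl acetate/toluene for scintillation counting. Triplicates per concentration; IC50 extrapolated from mean % inhibition vs log concentration plots.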

[8] = target: T2, Amine oxidase [flavin-containing] B; experiment: Inhibitory activity against rat brain mitochondrial Monoamine oxidase B at 0.03 uM
Procedure, shortened: as §1, with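 “[14C]phenethylamine” for “[3H]serotonin”, “10” for “0.2”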

[9] = target: T1, Amine oxidase [flavin-containing] A; experiment: Inhibitory concentration against rat brain mitochondrial Monoamine oxidase A at 3 uM; procedure, shortened: as §1
[10] = target: T2, Amine oxidase [flavin-containing] B; experiment: Inhibitory activity against rat brain mitochondrial Monoamine oxidase B at 3 uM
Procedure, shortened: as §1, with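 “[14C]phenethylamine” for “[3H]serotonin”, “10” for “0.2”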

[11] = target: T2, Amine oxidase [flavin-containing] B; experiment: Inhibitory activity against rat brain mitochondrial Monoamine oxidase B at 0.5 uM
Procedure, shortened: as §1, with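 “[14C]phenethylamine” for “[3H]serotonin”, “10” for “0.2”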

[12] = target: T1, Amine oxidase [flavin-containing] A; experiment: Inhibition of the enzyme Monoamine oxidase A which was not completely reverserved after 24 hr of dialysis after 25 mg/kg po administration *; type: organism-based; design: dose 25 mg/kg, route oral; conditions: in vivo
[13] = target: T2, Amine oxidase [flavin-containing] B; experiment: Inhibitory activity against rat brain mitochondrial Monoamine oxidase B; NS=not significant ta 1 uM
Procedure, shortened: as §1, with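 “[14C]phenethylamine” for “[3H]serotonin”, “10” for “0.2”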

[14] = target: T2, Amine oxidase [flavin-containing] B; experiment: Inhibitory activity against rat brain mitochondrial Monoamine oxidase B at 50 uM
Procedure, shortened: as §1, with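 “[14C]phenethylamine” for “[3H]serotonin”, “10” for “0.2”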

[15] = target: T2, Amine oxidase [flavin-containing] B; experiment: Inhibitory activity against rat brain mitochondrial Monoamine oxidase B at 0.2 uM
Procedure, shortened: as §1, with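 “[14C]phenethylamine” for “[3H]serotonin”, “10” for “0.2”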

[16] = target: T2, Amine oxidase [flavin-containing] B; experiment: Inhibitory activity against rat brain mitochondrial Monoamine oxidase B 0.1(uM)
Procedure, shortened: as §1, with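 “[14C]phenethylamine” for “[3H]serotonin”, “10” for “0.2”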

[17] = target: T1, Amine oxidase [flavin-containing] A; experiment: Inhibition of the enzyme MAO A which was not completely reverserved after 24 hr of dialysis after po administration to rat (brain); type: organism-based; conditions: in vivo
[18] = target: T1, Amine oxidase [flavin-containing] A; experiment: Inhibitory concentration against rat brain mitochondrial Monoamine oxidase A at <5 uM; procedure, shortened: as §1
[19] = target: T2, Amine oxidase [flavin-containing] B; experiment: Inhibitory activity against rat brain mitochondrial Monoamine oxidase B
Procedure, shortened: as §1, with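 “[14C]phenethylamine” for “[3H]serotonin”, “10” for “0.2”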

[20] = target: T1, Amine oxidase [flavin-containing] A; experiment: Inhibitory concentration against rat brain mitochondrial Monoamine oxidase A (Expt 1); procedure, shortened: as §1
[21] = target: T1, Amine oxidase [flavin-containing] A; experiment: Inhibitory activity against rat brain mitochondrial Monoamine oxidase A (Expt 2)
[22] = target: T2, Amine oxidase [flavin-containing] B; experiment: Inhibitory activity against rat brain mitochondrial Monoamine oxidase B;NS=not significant at 0.1 uM
Procedure, shortened: as §1, with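 “[14C]phenethylamine” for “[3H]serotonin”, “10” for “0.2”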

[23] = target: T1, Amine oxidase [flavin-containing] A; experiment: Inhibition of the enzyme Monoamine oxidase A which was not completely reverserved after 24 hr of dialysis after 20 mg/kg po administration; type: organism-based; design: dose 20 mg/kg, route oral; conditions: in vivo
[24] = target: T2, Amine oxidase [flavin-containing] B; experiment: Inhibitory activity against Monoamine oxidase B; NS=not significant at 0.001 uM
Procedure, shortened: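 Rat brain mitochondrial MAO extract preincubated with or without inhibitor 15 min at 37 °C in 50 mM potassium phosphate, pH 7.4. [14C]phenethylamine was then added to 10 μM final and incubated 20 min. Blanks contained 2 mM pargyline. Products were extracted into ethyl acetate/toluene and counted by scintillation. Triplicates at each inhibitor concentration; mean percent inhibition.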

[25] = target: T2, Amine oxidase [flavin-containing] B; experiment: Inhibitory activity against rat brain mitochondrial Monoamine oxidase B;NS=not significant at 1 uM
Procedure, shortened: as §1, with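 “[14C]phenethylamine” for “[3H]serotonin”, “10” for “0.2”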

[26] = target: T2, Amine oxidase [flavin-containing] B; experiment: Inhibitory activity against rat brain mitochondrial Monoamine oxidase B at 0.0 uM
Procedure, shortened: as §1, with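 “[14C]phenethylamine” for “[3H]serotonin”, “10” for “0.2”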

[27] = target: T2, Amine oxidase [flavin-containing] B; experiment: Inhibitory activity against rat brain mitochondrial Monoamine oxidase B; NS=not significant at 1 uM
Procedure, shortened: as §1, with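 “[14C]phenethylamine” for “[3H]serotonin”, “10” for “0.2”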

[28] = target: T1, Amine oxidase [flavin-containing] A; experiment: Inhibitory concentration against rat brain mitochondrial Monoamine oxidase A at 0.5 uM; procedure, shortened: as §1
[29] = target: T2, Amine oxidase [flavin-containing] B; experiment: Inhibitory activity against rat brain mitochondrial Monoamine oxidase B at 0.1 uM
Procedure, shortened: as §1, with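 “[14C]phenethylamine” for “[3H]serotonin”, “10” for “0.2”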

SMILES: CCCOc1ccc2c(c1)C(=O)c1ccc(-c3nnn(C)n3)cc1S2(=O)=O
inhibition at 0.003 µM [2]: -13%
Reversible [3]: 0%
IC50 [4]: 0.002 µM

SMILES: Cc1ccc2c(c1)C(=O)c1ccc(-c3nnc(C)o3)cc1S2(=O)=O
Reversible [3]: 10%
IC50 [5]: Not Active
IC50 [4]: 0.002 µM

SMILES: COc1nc(-c2ccc3c(c2)S(=O)(=O)c2ccccc2C3=O)no1
inhibition at 0.5 µM [11]: 23%
IC50 [4]: 0.08 µM

SMILES: Cc1nnc(-c2ccc3c(c2)S(=O)(=O)c2ccccc2C3=O)o1
Reversible [12]: 33%
IC50 [13]: Not Active
IC50 [4]: 0.002 µM

SMILES: Cn1nnc(-c2ccc3c(c2)S(=O)(=O)c2ccccc2O3)n1
inhibition at 50 µM [14]: 10%
IC50 [4]: 0.002 µM

SMILES: O=C1c2cc(N3CCSCC3)ccc2S(=O)(=O)c2cc(C3=NCCN3)ccc21
inhibition at 0.2 µM [15]: 10%
IC50 [4]: 0.02 µM

SMILES: O=C1c2ccccc2S(=O)(=O)c2cc(-c3ncc[nH]3)ccc21
Inhibition [18]: 44%
Inhibition [19]: 10%

SMILES: CCCOc1ccc2c(c1)C(=O)c1ccc(C3=NCCN3)cc1S2(=O)=O
IC50 [20]: 0.04 µM
IC50 [21]: 0.009 µM
Reversible [3]: 2%
IC50 [22]: Not Active

SMILES: Cc1nnc(-c2ccc3c(c2)OOc2ccccc2C3=O)o1
Reversible [23]: 12%
IC50 [7]: 0.002 µM
Inhibition [24]: Not Active

SMILES: O=C1c2cc(NCCO)ccc2S(=O)(=O)c2cc(C3=NCCN3)ccc21
IC50 [25]: Not Active
IC50 [4]: 0.04 µM

SMILES: CCCNc1ccc2c(c1)C(=O)c1ccc(C3=NCCN3)cc1S2(=O)=O
Reversible [3]: 0%
Inhibition [26]: 4%
IC50 [4]: 0.02 µM

SMILES: CC(C)(C)c1ccc2c(c1)C(=O)c1ccc(C3=NCCN3)cc1S2(=O)=O
Reversible [3]: 56%
IC50 [27]: Not Active
IC50 [4]: 0.8 µM

SMILES: O=C1c2ccccc2S(=O)(=O)c2cc(-c3nnc(C(F)(F)F)o3)ccc21
inhibition at 0.5 µM [28]: 7%
inhibition at 0.1 µM [29]: 7%

The next lines start with the values.

inhibition at 1 µM [1]: 30%
SMILES: c1ccc2c(c1)cc(C1=NCCN1)c1ccccc12

inhibition at 1 µM [6]: 31%
IC50 [7]: 0.3 µM
SMILES: c1ccc2c(c1)Sc1ccc(C3=NCCN3)cc1S2

inhibition at 0.03 µM [8]: 8%
Reversible [3]: 21%
IC50 [4]: 0.02 µM
SMILES: CN(C)c1ccc2c(c1)C(=O)c1ccc(C3=NCCN3)cc1S2(=O)=O

inhibition at 3 µM [9]: 33%
inhibition at 3 µM [10]: 38%
SMILES: c1ccc2c(c1)[nH]c1cc(C3=NCCN3)ccc12

% inhibition [16]: 5%
SMILES: O=S1(=O)c2cc(C3=NCCN3)ccc2Oc2ccc(C3=NCCN3)cc21

inhibition at 0.2 µM [15]: 3%
Reversible [17]: 60%
IC50 [4]: 0.07 µM
SMILES: O=C1c2cc(Cl)ccc2S(=O)(=O)c2cc(C3=NCCN3)ccc21
